“Also recorded” adds a separate entry of the source.
Assays:
[1] = target: truncated huCD4 D1D2 Q15A (Homo sapiens, UniProt P01730, Q15A); experiment: Cell-free in vitro translation and translocation; assay type: biochemical
Procedure, shortened: (§1)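 Truncated huCD4 D1D2 (lacking glycosylation sites and membrane anchor) was made by PCR and transcribed with T7. Proteinase K protection ran 30 min on ice and was quenched with PMSF. Products were separated by SDS-PAGE and imaged by phosphor imaging. The SP-cleaved band was normalised to the matching control. Data are from 2–5 independent experiments, compared with WT by Welch t test.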

huCD4_1–32-YFP G25A = huCD4_1–32-YFP G25A (Homo sapiens, UniProt P01730, G25A); experiment: CADA inhibition of huCD4_1–32-YFP secretion; assay type: cell-based
Procedure, shortened: (§2)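 HEK293T cells were lipofected with human CD4 residues 1–32 fused to the N-terminus of YFP (secreted, no membrane anchor). Test compound was added 6 h post-transfection as 1:5 serial dilutions (50–0.016 μM) for 48 h. Supernatant was captured on GFP-Trap magnetic beads for 1 h, washed in PBS, and YFP was read by flow cytometry. IC50 is 50% of the untreated control, from four-parameter fits of ≥3 replicate experiments. FC is mutant/WT mean IC50.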

huCD4_1–32-YFP L14A = huCD4_1–32-YFP L14A (Homo sapiens, UniProt P01730, L14A); experiment: CADA inhibition of huCD4_1–32-YFP secretion; assay type: cell-based
Procedure, shortened: (§3)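 HEK293T cells were grown in DMEM with 10% FBS and 10 mM HEPES, seeded and left to adhere overnight, then transiently transfected with plasmid by Lipofectamine. Test compound was added 6 h after transfection as a 1:5 serial dilution (50 to 0.016 μM) for 48 h. Secreted YFP in the supernatant was captured on GFP-Trap magnetic beads for 1 h, washed with PBS and measured by flow cytometry. IC50 is the concentration that halves the signal relative to the untreated control, taken from a four-parameter fit of at least three replicate experiments. FC is the mutant mean IC50 divided by the WT mean IC50.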

FL huCD4 K27A = FL huCD4 K27A (Homo sapiens, UniProt P01730, K27A); experiment: CADA down-modulation of cellular huCD4; assay type: cell-based
Procedure, shortened: (§4)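 HEK293T cells, seeded overnight in DMEM with 10% serum, 1 mM sodium pyruvate and 0.075% NaHCO₃, were lipofected with full-length human CD4 (WT or mutant). Test compound in DMSO was added 6 h post-transfection as 1:5 serial dilutions (50–0.016 μM) for 48 h. Surface CD4 was stained with FITC/APC anti-CD4 (SK3) and read by flow cytometry. IC50 is 50% of the untreated signal, from four-parameter fits of ≥3 replicate experiments. FC is mutant/WT mean IC50.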

FL huCD4 V13L;A17L = FL huCD4 V13L;A17L (Homo sapiens, UniProt P01730, A17L/V13L); experiment: CADA down-modulation of cellular huCD4; assay type: cell-based; conditions: HEK293T, 48h
Procedure, shortened: as §4

[2] = target: truncated huCD4 D1D2 Q15A;P20A (Homo sapiens, UniProt P01730, P20A/Q15A); experiment: Cell-free in vitro translation and translocation; assay type: biochemical
Procedure, shortened: as §1

[3] = target: truncated huCD4 D1D2 L16A (Homo sapiens, UniProt P01730, L16A); experiment: Cell-free in vitro translation and translocation; assay type: biochemical; conditions: 15 μM CADA
Procedure, shortened: as §1

huCD4_1–32-YFP Q15A;P20A = huCD4_1–32-YFP Q15A;P20A (Homo sapiens, UniProt P01730, P20A/Q15A); experiment: CADA inhibition of huCD4_1–32-YFP secretion; assay type: cell-based; conditions: HEK293T, 48h
Procedure, shortened: as §3

huCD4_1–32-YFP A22V = huCD4_1–32-YFP A22V (Homo sapiens, UniProt P01730, A22V); experiment: CADA inhibition of huCD4_1–32-YFP secretion; assay type: cell-based
Procedure, shortened: as §2

FL huCD4 P20A = FL huCD4 P20A (Homo sapiens, UniProt P01730, P20A); experiment: CADA down-modulation of cellular huCD4; assay type: cell-based
Procedure, shortened: as §4

huCD4_1–32-YFP Q15A = huCD4_1–32-YFP Q15A (Homo sapiens, UniProt P01730, Q15A); experiment: CADA inhibition of huCD4_1–32-YFP secretion; assay type: cell-based
Procedure, shortened: as §3

FL huCD4 WT = FL huCD4 WT (Homo sapiens, UniProt P01730); experiment: CADA down-modulation of cellular huCD4; assay type: cell-based
Procedure, shortened: as §4

huCD4_1–32-YFP A21V = huCD4_1–32-YFP A21V (Homo sapiens, UniProt P01730, A21V); experiment: CADA inhibition of huCD4_1–32-YFP secretion; assay type: cell-based
Procedure, shortened: as §2

FL huCD4 L18A = FL huCD4 L18A (Homo sapiens, UniProt P01730, L18A); experiment: CADA down-modulation of cellular huCD4; assay type: cell-based
Procedure, shortened: as §4

huCD4_1–32-YFP H9A = huCD4_1–32-YFP H9A (Homo sapiens, UniProt P01730, H9A); experiment: CADA inhibition of huCD4_1–32-YFP secretion; assay type: cell-based
Procedure, shortened: as §3

[4] = target: truncated huCD4 D1D2 L12A (Homo sapiens, UniProt P01730, L12A); experiment: Cell-free in vitro translation and translocation; assay type: biochemical; conditions: 15 μM CADA
Procedure, shortened: as §1

huCD4_1–32-YFP A17V = huCD4_1–32-YFP A17V (Homo sapiens, UniProt P01730, A17V); experiment: CADA inhibition of huCD4_1–32-YFP secretion; assay type: cell-based
Procedure, shortened: as §2

huCD4_1–32-YFP F7A = huCD4_1–32-YFP F7A (Homo sapiens, UniProt P01730, F7A); experiment: CADA inhibition of huCD4_1–32-YFP secretion; assay type: cell-based
Procedure, shortened: as §2

huCD4_1–32-YFP L10A = huCD4_1–32-YFP L10A (Homo sapiens, UniProt P01730, L10A); experiment: CADA inhibition of huCD4_1–32-YFP secretion; assay type: cell-based
Procedure, shortened: as §3

huCD4_1–32-YFP L12A = huCD4_1–32-YFP L12A (Homo sapiens, UniProt P01730, L12A); experiment: CADA inhibition of huCD4_1–32-YFP secretion; assay type: cell-based
Procedure, shortened: as §3

FL huCD4 Q15N = FL huCD4 Q15N (Homo sapiens, UniProt P01730, Q15N); experiment: CADA down-modulation of cellular huCD4; assay type: cell-based; conditions: HEK293T, 48h
Procedure, shortened: as §4

FL huCD4 L16A = FL huCD4 L16A (Homo sapiens, UniProt P01730, L16A); experiment: CADA down-modulation of cellular huCD4; assay type: cell-based
Procedure, shortened: as §4

mouse CD4 (mCD4) = conditions: cell surface expression of mCD4; cited from earlier work
[5] = + less, − more sensitive to CADA
[6] = read-out: Secreted YFP IC50 (μM) Mean, HEK293T, CADA 48h
[7] = read-out: Cellular huCD4 IC50 (μM) Mean, HEK293T, CADA 48h

C=C1CN(S(=O)(=O)c2ccc(C)cc2)CCCN(Cc2ccccc2)CCCN(S(=O)(=O)c2ccc(C)cc2)C1 [CADA, Cyclotriazadisulfonamide]
inhibitory effect of CADA on protein translocation compared to WT ([1]; 15 μM CADA): significantly reduced | impact of CADA on co-translational translocation ([1]; increasing doses of CADA): significantly reduced | Secreted YFP FC (fold change of mean IC50 relative to WT) (huCD4_1–32-YFP G25A; [5]): −3.6 | IC50 (huCD4_1–32-YFP G25A; [6]): 0.35 µM | Secreted YFP FC (fold change of mean IC50 relative to WT) (huCD4_1–32-YFP L14A; [5]): −1.1 | IC50 (huCD4_1–32-YFP L14A; [6]): 1.12 µM | Cellular huCD4 FC (fold change of mean IC50 relative to WT) (FL huCD4 K27A; [5]): +2.4 | IC50 (FL huCD4 K27A; [7]): 1.3 µM | sensitivity to CADA (FL huCD4 V13L;A17L): nearly full resistance to CADA | inhibitory effect of CADA on protein translocation compared to WT ([2]; 15 μM CADA): responded significantly less to CADA | effect of CADA on co-translational translocation ([2]; increasing doses of CADA): full resistance to CADA | sensitivity of translocation towards CADA compared to WT [3]: higher sensitivity towards CADA | sensitivity to CADA (huCD4_1–32-YFP Q15A;P20A): no longer responded to CADA | Secreted YFP FC (fold change of mean IC50 relative to WT) (huCD4_1–32-YFP A22V; [5]): +1.2 | IC50 (huCD4_1–32-YFP A22V; [6]): 1.58 µM | Cellular huCD4 FC (fold change of mean IC50 relative to WT) (FL huCD4 P20A; [5]): +4.4 | IC50 (FL huCD4 P20A; [7]): 2.35 µM | Secreted YFP FC (fold change of mean IC50 relative to WT) (huCD4_1–32-YFP Q15A; [5]): >+39 | IC50 (huCD4_1–32-YFP Q15A; [6]): > 50 µM | Cellular huCD4 FC (fold change of mean IC50 relative to WT) (FL huCD4 WT; [5]): 1.00 | IC50 (FL huCD4 WT; [7]): 0.54 µM | Secreted YFP FC (fold change of mean IC50 relative to WT) (huCD4_1–32-YFP A21V; [5]): −1.6 | IC50 (huCD4_1–32-YFP A21V; [6]): 0.77 µM | Cellular huCD4 FC (fold change of mean IC50 relative to WT) (FL huCD4 L18A; [5]): −5.4 | IC50 (FL huCD4 L18A; [7]): 0.1 µM | Secreted YFP FC (fold change of mean IC50 relative to WT) (huCD4_1–32-YFP H9A; [5]): +1.7 | IC50 (huCD4_1–32-YFP H9A; [6]): 2.13 µM | sensitivity of translocation towards CADA compared to WT [4]: higher sensitivity towards CADA | Secreted YFP FC (fold change of mean IC50 relative to WT) (huCD4_1–32-YFP A17V; [5]): >+39 | IC50 (huCD4_1–32-YFP A17V; [6]): > 50 µM | Secreted YFP FC (fold change of mean IC50 relative to WT) (huCD4_1–32-YFP F7A; [5]): −2.8 | IC50 (huCD4_1–32-YFP F7A; [6]): 0.46 µM | Secreted YFP FC (fold change of mean IC50 relative to WT) (huCD4_1–32-YFP L10A; [5]): −2.1 | IC50 (huCD4_1–32-YFP L10A; [6]): 0.6 µM | enhanced CADA sensitivity relative to WT (huCD4_1–32-YFP L12A): 5 fold | Secreted YFP FC (fold change of mean IC50 relative to WT) (huCD4_1–32-YFP L12A; [5]): −5.3 | IC50 (huCD4_1–32-YFP L12A; [6]): 0.24 µM | sensitivity to CADA (FL huCD4 Q15N): partially restored CADA sensitivity | Cellular huCD4 FC (fold change of mean IC50 relative to WT) (FL huCD4 L16A; [5]): −4.9 | IC50 (FL huCD4 L16A; [7]): 0.11 µM | sensitivity of mouse CD4 to CADA (mouse CD4 (mCD4)): not affected by CADA; also recorded: completely resistant to CADA
